Laboratory results taken from paper PMC4576993 (Leukemia, 2011).
“Also recorded” adds a separate entry of the source. Where two headings read alike, the source gives them in different places.

Columns and labels:
[1] = type: in vivo, human
Outline: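 Open-label 3+3-type escalation in cohorts of 3–6, starting at 18 mg/m2 weekly (days 1, 8, 15) or 9 mg/m2 twice weekly (days 1, 4, 8, 11), 28-day cycles, with modified Fibonacci increments. A cohort was expanded to 6 on any DLT. MTD was the level below that with ≥2/6 DLTs. DLT was assessed in cycle 1 through day 29. Toxicity was graded by NCI CTCAE v3.0. One 25% dose reduction was allowed, with supportive care permitted.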

[2] = Plasma vosaroxin pharmacokinetics in patients; type: in vivo, human; settings: for half-life: T1/2, mean
P-glycoprotein = settings: cited from earlier work
[3] = twice weekly (n = 31), Grade 1 or 2
[4] = twice weekly (n = 31), Grade ≥3
[5] = two patients with CR, weekly schedule

SMILES: CN[C@H]1CN(c2ccc3c(=O)c(C(=O)O)cn(-c4nccs4)c3n2)C[C@@H]1OC [vosaroxin, (+)-1,4-dihydro-7-(trans-3-methoxy-4-methylamino-1-pyrrolidinyl)-4-oxo-1-(2-thiazolyl)-1,8-naphthyridine-3-carboxylic acid]
- 30-day all-cause mortality rate ([1]; 73 treated patients): 11%
- Deaths within 30 days after the first dose ([1]; 73 treated patients): Eight
- Abdominal pain, % of patients ([1]; Total (n = 73), All grades): 22%
- Abdominal pain, No. of patients ([1]; Total (n = 73), All grades): 16
- Anorexia, No. of patients ([1]; Total (n = 73), All grades): 30
- Diarrhea, % of patients ([1]; Total (n = 73), All grades): 49%
- Diarrhea, No. of patients ([1]; Total (n = 73), All grades): 36
- Nausea, % of patients ([1]; Total (n = 73), All grades): 63%
- Nausea, No. of patients ([1]; Total (n = 73), All grades): 46
- Peripheral edema, % of patients ([1]; Total (n = 73), All grades): 34%
- Peripheral edema, No. of patients ([1]; Total (n = 73), All grades): 25
- Petechiae, % of patients ([1]; Total (n = 73), All grades): 21%
- Petechiae, No. of patients ([1]; Total (n = 73), All grades): 15
- Pleural effusion, % of patients ([1]; Total (n = 73), All grades): 22%
- Pleural effusion, No. of patients ([1]; Total (n = 73), All grades): 16
- Pyrexia, % of patients ([1]; Total (n = 73), All grades): 29%
- Pyrexia, No. of patients ([1]; Total (n = 73), All grades): 21
- Stomatitis, % of patients ([1]; Total (n = 73), All grades): 29%
- Stomatitis, No. of patients ([1]; Total (n = 73), All grades): 21
- Clinical manifestation of QTc prolongation, such as torsades de pointes ([1]; all treated patients): No clinical manifestation of QTc prolongation
- Stomatitis duration, range ([1]; cycle 1): 5 to 39 days
- Stomatitis median duration ([1]; cycle 1): 15 days
- Stomatitis median onset ([1]; cycle 1): 14 days
- Stomatitis onset, range ([1]; cycle 1): 3 to 20 days
- Patients experiencing stomatitis grade 1–2 ([1]; cycle 1, overall): 12%
- Patients experiencing stomatitis grade ≥3 ([1]; cycle 1, overall): 15%
- Patients experiencing stomatitis of any grade ([1]; cycle 1, overall): 27%
- Treatment-related hepatic or renal dysfunction ([1]; doses up to 90 mg/m^2 weekly and 50 mg/m^2 twice weekly): No grade 3 or greater treatment-related hepatic or renal dysfunction was reported
- Time of death after first dose, range ([1]; eight deaths within 30 days): 11 to 30 days
- Dose-limiting toxicity (DLT) ([1]; patients with advanced leukemia, both schedules): stomatitis
- Abdominal pain, % of patients [1, 3]: 10%
- Abdominal pain, No. of patients [1, 3]: 3
- Anorexia, % of patients [1, 3]: 39%
- Anorexia, No. of patients [1, 3]: 12
- Diarrhea, % of patients [1, 3]: 39%
- Diarrhea, No. of patients [1, 3]: 12
- Dyspnea, No. of patients [1, 3]: 10
- Fatigue, No. of patients [1, 3]: 14
- Febrile neutropenia, % of patients [1, 3]: 0%
- Febrile neutropenia, No. of patients [1, 3]: 0
- Infection (20 individual adverse event terms), No. of patients [1, 3]: 10
- Nausea, % of patients [1, 3]: 68%
- Nausea, No. of patients [1, 3]: 21
- Peripheral edema, % of patients [1, 3]: 29%
- Peripheral edema, No. of patients [1, 3]: 9
- Petechiae, % of patients [1, 3]: 19%
- Petechiae, No. of patients [1, 3]: 6
- Pleural effusion, % of patients [1, 3]: 16%
- Pleural effusion, No. of patients [1, 3]: 5
- Pyrexia, % of patients [1, 3]: 19%
- Pyrexia, No. of patients [1, 3]: 6
- Stomatitis, % of patients [1, 3]: 19%
- Stomatitis, No. of patients [1, 3]: 6
- Abdominal pain, % of patients [1, 4]: 3%
- Abdominal pain, No. of patients [1, 4]: 1
- Anorexia, % of patients [1, 4]: 0%
- Anorexia, No. of patients [1, 4]: 0
- Diarrhea, % of patients [1, 4]: 3%
- Diarrhea, No. of patients [1, 4]: 1
- Dyspnea, % of patients [1, 4]: 3%
- Dyspnea, No. of patients [1, 4]: 1
- Fatigue, % of patients [1, 4]: 0%
- Fatigue, No. of patients [1, 4]: 0
- Febrile neutropenia, No. of patients [1, 4]: 15
- Infection (20 individual adverse event terms), No. of patients [1, 4]: 11
- Nausea, % of patients [1, 4]: 3%
- Nausea, No. of patients [1, 4]: 1
- Peripheral edema, % of patients [1, 4]: 0%
- Peripheral edema, No. of patients [1, 4]: 0
- Petechiae, % of patients [1, 4]: 3%
- Petechiae, No. of patients [1, 4]: 1
- Pleural effusion, % of patients [1, 4]: 3%
- Pleural effusion, No. of patients [1, 4]: 1
- Pyrexia, No. of patients [1, 4]: 4
- Stomatitis, % of patients [1, 4]: 19%
- Stomatitis, No. of patients [1, 4]: 6
- Time to recovery of peripheral absolute neutrophil counts to >1×10^9/l [1, 5]: 50 days
- Time to recovery of platelets to ≥100×10^9/l [1, 5]: 28 days
- Abdominal pain, No. of patients ([1]; weekly (n = 42), Grade 1 or 2): 11
- Diarrhea, % of patients ([1]; weekly (n = 42), Grade 1 or 2): 52%
- Diarrhea, No. of patients ([1]; weekly (n = 42), Grade 1 or 2): 22
- Dyspnea, % of patients ([1]; weekly (n = 42), Grade 1 or 2): 31%
- Fatigue, No. of patients ([1]; weekly (n = 42), Grade 1 or 2): 19
- Febrile neutropenia, % of patients ([1]; weekly (n = 42), Grade 1 or 2): 0%
- Febrile neutropenia, No. of patients ([1]; weekly (n = 42), Grade 1 or 2): 0
- Infection (20 individual adverse event terms), % of patients ([1]; weekly (n = 42), Grade 1 or 2): 12%
- Infection (20 individual adverse event terms), No. of patients ([1]; weekly (n = 42), Grade 1 or 2): 5
- Nausea, % of patients ([1]; weekly (n = 42), Grade 1 or 2): 57%
- Nausea, No. of patients ([1]; weekly (n = 42), Grade 1 or 2): 24
- Peripheral edema, % of patients ([1]; weekly (n = 42), Grade 1 or 2): 36%
- Peripheral edema, No. of patients ([1]; weekly (n = 42), Grade 1 or 2): 15
- Petechiae, % of patients ([1]; weekly (n = 42), Grade 1 or 2): 19%
- Petechiae, No. of patients ([1]; weekly (n = 42), Grade 1 or 2): 8
- Pleural effusion, % of patients ([1]; weekly (n = 42), Grade 1 or 2): 21%
- Pleural effusion, No. of patients ([1]; weekly (n = 42), Grade 1 or 2): 9
- Pyrexia, No. of patients ([1]; weekly (n = 42), Grade 1 or 2): 10
- Stomatitis, % of patients ([1]; weekly (n = 42), Grade 1 or 2): 10%
- Stomatitis, No. of patients ([1]; weekly (n = 42), Grade 1 or 2): 4
- Abdominal pain, % of patients ([1]; weekly (n = 42), Grade ≥3): 2%
- Abdominal pain, No. of patients ([1]; weekly (n = 42), Grade ≥3): 1
- Anorexia, % of patients ([1]; weekly (n = 42), Grade ≥3): 2%
- Anorexia, No. of patients ([1]; weekly (n = 42), Grade ≥3): 1
- Diarrhea, % of patients ([1]; weekly (n = 42), Grade ≥3): 2%
- Diarrhea, No. of patients ([1]; weekly (n = 42), Grade ≥3): 1
- Dyspnea, % of patients ([1]; weekly (n = 42), Grade ≥3): 0%
- Dyspnea, No. of patients ([1]; weekly (n = 42), Grade ≥3): 0
- Fatigue, % of patients ([1]; weekly (n = 42), Grade ≥3): 2%
- Fatigue, No. of patients ([1]; weekly (n = 42), Grade ≥3): 1
- Febrile neutropenia, No. of patients ([1]; weekly (n = 42), Grade ≥3): 28
- Infection (20 individual adverse event terms), No. of patients ([1]; weekly (n = 42), Grade ≥3): 22
- Nausea, % of patients ([1]; weekly (n = 42), Grade ≥3): 0%
- Nausea, No. of patients ([1]; weekly (n = 42), Grade ≥3): 0
- Peripheral edema, % of patients ([1]; weekly (n = 42), Grade ≥3): 2%
- Peripheral edema, No. of patients ([1]; weekly (n = 42), Grade ≥3): 1
- Petechiae, % of patients ([1]; weekly (n = 42), Grade ≥3): 0%
- Petechiae, No. of patients ([1]; weekly (n = 42), Grade ≥3): 0
- Pleural effusion, % of patients ([1]; weekly (n = 42), Grade ≥3): 2%
- Pleural effusion, No. of patients ([1]; weekly (n = 42), Grade ≥3): 1
- Pyrexia, % of patients ([1]; weekly (n = 42), Grade ≥3): 2%
- Pyrexia, No. of patients ([1]; weekly (n = 42), Grade ≥3): 1
- Stomatitis, % of patients ([1]; weekly (n = 42), Grade ≥3): 12%
- Stomatitis, No. of patients ([1]; weekly (n = 42), Grade ≥3): 5
- Patients with grade 3 stomatitis as DLT ([1]; weekly schedule): five
- Differences in clearance based on age, sex, body weight or body surface area ([2]; age overall and <65 versus ≥65 years): No significant differences in clearance
- Average total body clearance ([2]; all patients): 2 l/h/m^2
- Induction or inhibition of vosaroxin metabolism after repeated doses ([2]; clearance compared weekly vs days 1, 4, 8 and 11): No induction or inhibition of vosaroxin metabolism was evident
- Plasma exposure (AUC) versus dose ([2]; dose range 9–90 mg/m^2): dose proportional; also recorded: increased proportionally with an increase in dose
- AUC(0-t) ([2]; human, plasma, intravenous, 72 mg/m2): 32500 ng·h/mL
- AUC(0-inf) ([2]; human, plasma, intravenous, 72 mg/m2, AUCinf, mean, weekly, Day 1, 72 mg/m^2, N 11, cycle 1): 39400 ng·h/mL
- clearance ([2]; human, plasma, intravenous, 72 mg/m2, CL, mean, weekly, Day 1, 72 mg/m^2, N 11, cycle 1): 69.3 mL/min
- MRT ([2]; human, plasma, intravenous, 72 mg/m2, MRT, mean, weekly, Day 1, 72 mg/m^2, N 11, cycle 1): 33.9 h
- Vd ([2]; human, plasma, intravenous, 72 mg/m2, Vss, mean, weekly, Day 1, 72 mg/m^2, N 11, cycle 1): 130 L
- Cmax ([2]; human, plasma, intravenous, 72 mg/m^2): 1920 ng/mL
- AUC(0-inf) ([2]; human, plasma, intravenous, AUCinf, mean, twice weekly, Day 1, 9–50 mg/m^2, N 31, cycle 1): 14200 ng·h/mL
- AUC(0-inf) ([2]; human, plasma, intravenous, AUCinf, mean, twice weekly, Day 8, 9–50 mg/m^2, N 29, cycle 1): 15600 ng·h/mL
- AUC(0-inf) ([2]; human, plasma, intravenous, AUCinf, mean, twice weekly, Day 11, 9–50 mg/m^2, N 28, cycle 1): 16000 ng·h/mL
- clearance ([2]; human, plasma, intravenous, Average total body clearance, all patients): 66.7 mL/min
- clearance ([2]; human, plasma, intravenous, CL, mean, twice weekly, Day 1, 9–50 mg/m^2, N 31, cycle 1): 72.8 mL/min
- clearance ([2]; human, plasma, intravenous, CL, mean, twice weekly, Day 8, 9–50 mg/m^2, N 29, cycle 1): 75.7 mL/min
- clearance ([2]; human, plasma, intravenous, CL, mean, twice weekly, Day 11, 9–50 mg/m^2, N 28, cycle 1): 75.3 mL/min
- clearance ([2]; human, plasma, intravenous, CL, mean, weekly, Day 1, 18–90 mg/m^2, N 41, cycle 1): 65.3 mL/min
- MRT ([2]; human, plasma, intravenous, MRT, mean, twice weekly, Day 1, 9–50 mg/m^2, N 31, cycle 1): 33.9 h
- MRT ([2]; human, plasma, intravenous, MRT, mean, twice weekly, Day 8, 9–50 mg/m^2, N 29, cycle 1): 28.6 h
- MRT ([2]; human, plasma, intravenous, MRT, mean, twice weekly, Day 11, 9–50 mg/m^2, N 28, cycle 1): 30.8 h
- half-life ([2]; human, plasma, intravenous, twice weekly, Day 1, 9–50 mg/m^2, N 31, cycle 1): 26.6 h
- half-life ([2]; human, plasma, intravenous, twice weekly, Day 4, 9–50 mg/m^2, N 30, cycle 1): 28.2 h
- Vd ([2]; human, plasma, intravenous, Vss, mean, twice weekly, Day 1, 9–50 mg/m^2, N 31, cycle 1): 142 L
- Vd ([2]; human, plasma, intravenous, Vss, mean, twice weekly, Day 8, 9–50 mg/m^2, N 29, cycle 1): 126 L
- Vd ([2]; human, plasma, intravenous, Vss, mean, twice weekly, Day 11, 9–50 mg/m^2, N 28, cycle 1): 136 L
- Drug accumulation (AUC72 ratio) day 11/day 1 ([2]; twice-weekly schedule, repeated doses, n=28, P<0.05): 1.2
- Drug accumulation (AUC72 ratio) day 4/day 1 ([2]; twice-weekly schedule, repeated doses, n=29, P<0.05): 1.2
- Substrate for P-glycoprotein (P-glycoprotein): not a substrate for P-glycoprotein
